Hits are enriched below; roughly 12% of the tested compounds scored in any of these assays.
Wee1 degr inh: Wee1 degradation inhibitors, primary screen, cell-based, HeLa, Wee1K328M-luciferase, luminescence; Wee1-like protein kinase (Homo sapiens), P30291; reporter increase, % at 5 µM; AID 1321, 2008; 220,000 tested, 1.2% active; HeLa Luc-Wee1K328M stability; 100% = proteasome inhibitor MG132 effect;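 active means activation above the mean of all tested compounds plus 3 SD, set per screening run, cut at about 8.8% in these data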;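 further: cells exposed to compound for 20 h before luminescence read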
Arbovirus anti: antivirals against arbovirus infection, primary screen, cell-based, full library, 10K replicate subset; 200,000 tested, 0.37% active; inhibition, % at 10 µM; arbovirus infection cell-based antiviral screen; in the data active means inhibition above about 30%
PKD1 inh: inhibitors of human PKD1 kinase, biochemical, fluorescence polarization; Serine/threonine-protein kinase D1 (Homo sapiens), Q15139; AID 797, 2007; inhibition, % (no concentration beside the values); PKD1 kinase fluorescence polarization assay; 200,000 tested, 0.056% active
CHOP inh: inhibitors of CHOP promoter induction, primary screen, cell-based, unfolded protein response, luciferase reporter; AID 2732, 2010; CHO-K1 CHOP-promoter luciferase, tunicamycin-induced, 15-18 h; inhibition, % at 10 µM; 220,000 tested, 3.8% active;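 active means compounds that reduced the stress-induced luciferase reporter signal by more than about 70% of percent inhibition, limit read from the data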
Rad51 HR inh: human RAD51 strand exchange inhibitors, primary screen, biochemical, fluorescence. DNA repair protein RAD51 homolog 1 (Homo sapiens), Q06609. hRad51 DNA strand exchange, fluorescence dequenching. inhibition, % at 10 µM. 200,000 tested, 0.085% active;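 active means inhibition above 40% at the single screening dose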
Target sequence (Q06609 whole entry, looked up): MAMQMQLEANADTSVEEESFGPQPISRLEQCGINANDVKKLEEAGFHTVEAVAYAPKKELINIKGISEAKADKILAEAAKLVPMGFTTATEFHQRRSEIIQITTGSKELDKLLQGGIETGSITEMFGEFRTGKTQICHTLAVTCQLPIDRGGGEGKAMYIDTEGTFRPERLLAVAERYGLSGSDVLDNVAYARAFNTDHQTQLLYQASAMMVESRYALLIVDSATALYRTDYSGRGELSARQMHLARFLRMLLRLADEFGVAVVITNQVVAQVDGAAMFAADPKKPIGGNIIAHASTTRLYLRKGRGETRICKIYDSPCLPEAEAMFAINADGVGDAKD
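Material: human Rad51–ssDNA filaments; Probe or stimulus: labelled 47-mer dsDNA for strand exchange; Doses: single 10 µM dose; Incubation: 37 °C 15-min filament assembly, 30-min compound preincubation, 15-min exchange; Technique: FRET fluorescence dequenching, excitation 485 nm, emission 520 nm; Measure: Fluorescence-based percent inhibition, control- and blank-normalised; Benchmarks: plate control and blank wells.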
Lmaj promast: Leishmania major promastigote growth inhibition, primary screen; Leishmania major promastigotes, resazurin fluorescence viability; inhibition, % at 10 µM; 200,000 tested, 9% active; AID 1063, 2008;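 further: promastigotes grown with compound for 44 hours at 28 °C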
Large screens that a line does not name were inactive. Unless noted, no stated cut-off is given here; in the data, active means inhibition above about 50%; inactive means the rest.

CCCCC(=O)N(Cc1ccc(F)cc1)C1CCS(=O)(=O)C1 (stereo not drawn)	none (no result: Arbovirus anti, PKD1 inh, Lmaj promast)
Cc1c(C=O)c2ccccn2c1C(=O)c1ccc(Cl)c([N+](=O)[O-])c1	none
CCc1nc(C)cn1S(=O)(=O)c1ccc([N+](=O)[O-])cc1	Lmaj promast 100
C=CCn1c(CNc2ccccc2)nnc1SCC(=O)N/N=C/c1ccccc1O	Lmaj promast 97
CCOc1ccc(NC(=O)CSc2nc(C3CC3)nc3ccccc23)cc1	CHOP inh 96 (no result: Rad51 HR inh)
Cc1ccc(-c2onc3ccc(C4(C)OCCO4)cc23)cc1	CHOP inh 85.7
CCc1c(C)nc(SCC(=O)N2CCCCC2C)[nH]c1=O (stereo not drawn)	none (no result: Rad51 HR inh)
Cc1nc2cc(N3CCN(C)CC3)c(NC(=O)Cc3ccccc3)cc2c(=O)n1Cc1ccccc1	Lmaj promast 89
CCCn1c(=O)[nH]c(=O)c2c1nc(-c1cccs1)n2CCOC	none
CCN(CC)S(=O)(=O)c1ccc(N2CCOCC2)c(NC(=O)C23CC4CC(CC(Cl)(C4)C2)C3)c1	Lmaj promast 56
CCOc1cc(CNC(C)(C)CO)cc(Br)c1OCc1ccc(Cl)cc1Cl	CHOP inh 92.4, Lmaj promast 99.9
Cc1ccc(C(=O)CSc2nnc(-c3c[nH]c4ccccc34)o2)cc1	CHOP inh 95
CN(C)CCNC(=O)COc1ccc(C23CC4CC(CC(C4)C2)C3)cc1	Lmaj promast 100.5
O=C(Nc1cccc(Cl)c1)c1ccc(NCCCN2CCOCC2)c([N+](=O)[O-])c1	Lmaj promast 99
CC1CC(C)CN(CCOCCSc2ccccc2)C1 (stereo not drawn)	Lmaj promast 89
CC(C1CC1)N(Cc1ccccc1)C(=S)Nc1ccccc1 (stereo not drawn)	Wee1 degr inh 9.6
CCc1ccc(N(CC(=O)Nc2ccccc2C(=O)N2CCOCC2)S(C)(=O)=O)cc1	Lmaj promast 50.9
CCc1ccc(OCC(=O)NC(C)(C)C)cc1	Lmaj promast 62.7
CCOc1ccc(/C=C/C(=O)c2cc(Br)ccc(=O)c2O)cc1	CHOP inh 91
O=C(Nc1ccc(C(=O)Oc2ccccc2)c(O)c1)c1ccccc1	none
COCC(=O)N/N=C(\C)CC(=O)NCc1ccco1	none
COc1cc(N(C)C)c([N+](=O)[O-])cc1C(=O)N1CCOCC1	none
CSc1ccc(CN2CCC(CO)(Cc3ccc(Cl)cc3)CC2)cc1	Lmaj promast 87
CC1CC(C)CN(C(=O)/C=C/c2ccc([N+](=O)[O-])s2)C1 (stereo not drawn)	Lmaj promast 98.0
CCOC(=O)N1CCC(=NNC(=O)Cn2ccc(C(F)(F)F)n2)CC1	none
COc1cc(OC)c(OC)cc1CN(C)C(c1ccccc1)c1nnnn1-c1ccccc1C (stereo not drawn)	CHOP inh 85
CCOc1c(Cl)cc(CNCC(O)c2ccccc2)cc1OC (stereo not drawn)	none
Cc1cc(C)c2c3c(sc2n1)C(=O)N(c1ccccc1C)CC(=O)N3	Wee1 degr inh 9.5 (no result: Arbovirus anti, PKD1 inh, Lmaj promast)
O=C(Nc1cccc(S(=O)(=O)Nc2ccc(Cl)cc2)c1)c1ccc[n+]([O-])c1	none (no result: Arbovirus anti, PKD1 inh, Lmaj promast)
Cc1ccc(S(=O)(=O)N(C)Cc2ccc(C(=O)N/N=C/c3ccc(OC(F)F)cc3OC(F)F)cc2)cc1	Lmaj promast 55
CCCC(NC(=S)NCC1CCCO1)C12CC3CC(CC(C3)C1)C2 (stereo not drawn)	CHOP inh 82.5
Cc1ncsc1CCOC(=O)C1C2CC3CC(C2)CC1C3 (stereo not drawn)	none
O=C(Nc1ccc(O)cc1)/C(=C\c1cccs1)NC(=O)c1ccccc1	none
CCCCOC(=O)NC(NCC(O)c1ccccc1)(C(F)(F)F)C(F)(F)F (stereo not drawn)	CHOP inh 81
COc1cc2nc(C3CCC3)nc(N3CCN(c4ccccn4)CC3)c2cc1OC	Lmaj promast 54
Cc1cccc(OCC(O)Cn2c(=N)n(CCN3CCCCC3)c3ccccc32)c1 (stereo not drawn)	Lmaj promast 100
COc1ccc(C2(O)CCN(CC(=O)Nc3nccs3)CC2)c(OC)c1	Lmaj promast 87.6
O=C(CCc1nc2ccccc2s1)OCc1ccccc1	Lmaj promast 56
CCN(c1ccc(NC(=O)COC(=O)CCc2cc(OC)c(OC)c(OC)c2)cc1)C(C)C	none
CCC(C)(C(=O)NC1CCCC1)N(C(C)=O)c1ccc(C)cc1 (stereo not drawn)	none
CCN(CC)CCCNc1nc2ccccc2[nH]1	none
O=C(CC12CC3CC(CC(C3)C1)C2)N/N=C/c1ccc([N+](=O)[O-])o1	Lmaj promast 99
Cc1cc(Oc2ccccc2)nc(-c2ccccc2)n1	CHOP inh 78
O=C(/C=C/c1cccc(Br)c1)N1CCN(c2ccccn2)CC1	none (no result: Rad51 HR inh)
COc1ccc(C(=O)N2CCNC(=O)C2CC(=O)Nc2ccc(C)cc2)cc1 (stereo not drawn)	Lmaj promast 100
Cc1ccc(OC(=O)c2ccc(Br)o2)cc1	none
CCCCc1nc2sc3c(=O)n(N)cnc3c2c2c1CCC2	none
CC1CCN(C2CCN(S(=O)(=O)c3ccc(F)cc3)CC2)CC1	Lmaj promast 90
OCCC1CN(C/C(Cl)=C/c2ccccc2)CCN1C1CCCC1 (stereo not drawn)	Lmaj promast 89.1
Cc1nn(-c2ccccc2)c(Cl)c1/C=N/Nc1nnc(C)c(=O)[nH]1	none
CCC1(C)Cc2ccccc2C(=S)N1 (stereo not drawn)	none
O=c1c2c3c(sc2n(CCN2CCCC2)c(=O)n1Cc1ccco1)CCCCC3	Lmaj promast 87
CC1Cc2ccccc2N1C(=O)CSc1nnnn1Cc1ccccc1 (stereo not drawn)	none
CC1C(c2ccccc2)N(C)C(c2ccccc2)C(C)C1(O)C#Cc1ccccc1 (stereo not drawn)	Lmaj promast 69 (no result: Rad51 HR inh)
Cc1ccc(NC(=O)COC(=O)C2CSC3(C)CCC(=O)N23)cc1S(=O)(=O)N1CCOCC1 (stereo not drawn)	none
C=CCc1cccc(/C=N/NC(=O)CNc2ccccc2OC)c1O	CHOP inh 89
Cn1ccnc1SCC(=O)Nc1cccc(S(=O)(=O)N2CCCCC2)c1	none
Nc1nc(-c2ccco2)nn1S(=O)(=O)c1ccc(Cl)cc1	none
CN(c1cccc(Cl)c1)S(=O)(=O)c1cccc(C(=O)Nc2nc3ccccc3[nH]2)c1	Lmaj promast 99
CCCN1CCC(=NNc2ccc(S(=O)(=O)N(CC)CC)cc2[N+](=O)[O-])CC1	Lmaj promast 100
CC1=NN(C(=O)c2cccc(Cn3nc(C)c([N+](=O)[O-])c3C)c2)C(O)(C(F)(F)F)C1 (stereo not drawn)	none
CN(C1CCCCC1)S(=O)(=O)c1ccc(S(=O)(=O)N(CC(=O)Nc2ccccc2)C2CC2)cc1	none (no result: Arbovirus anti, PKD1 inh, Lmaj promast)
c1ccc(SCCN2CCc3ccccc3C2)cc1	none (no result: Rad51 HR inh)
CC(=O)C1=C(O)C(=O)N(c2ccc(C(=O)O)cc2)C1c1ccccc1 (stereo not drawn)	Wee1 degr inh 9.2
CC(=O)c1cccc(NC(=O)C(=O)c2cn(CC(=O)N3CCCCC3)c3ccccc23)c1	none
